Activity calls are given as the source filed them. No cut-off for these calls is given here.
Experiments:
[1] = molecular target: T1, Polyunsaturated fatty acid 5-lipoxygenase (Homo sapiens, UniProt P09917); experiment: Inhibition of 5-LO in human neutrophils using arachidonic acid as substrate preincubated for 15 mins measured after 10 mins by HPLC analysis
T1 sequence (P09917 whole entry): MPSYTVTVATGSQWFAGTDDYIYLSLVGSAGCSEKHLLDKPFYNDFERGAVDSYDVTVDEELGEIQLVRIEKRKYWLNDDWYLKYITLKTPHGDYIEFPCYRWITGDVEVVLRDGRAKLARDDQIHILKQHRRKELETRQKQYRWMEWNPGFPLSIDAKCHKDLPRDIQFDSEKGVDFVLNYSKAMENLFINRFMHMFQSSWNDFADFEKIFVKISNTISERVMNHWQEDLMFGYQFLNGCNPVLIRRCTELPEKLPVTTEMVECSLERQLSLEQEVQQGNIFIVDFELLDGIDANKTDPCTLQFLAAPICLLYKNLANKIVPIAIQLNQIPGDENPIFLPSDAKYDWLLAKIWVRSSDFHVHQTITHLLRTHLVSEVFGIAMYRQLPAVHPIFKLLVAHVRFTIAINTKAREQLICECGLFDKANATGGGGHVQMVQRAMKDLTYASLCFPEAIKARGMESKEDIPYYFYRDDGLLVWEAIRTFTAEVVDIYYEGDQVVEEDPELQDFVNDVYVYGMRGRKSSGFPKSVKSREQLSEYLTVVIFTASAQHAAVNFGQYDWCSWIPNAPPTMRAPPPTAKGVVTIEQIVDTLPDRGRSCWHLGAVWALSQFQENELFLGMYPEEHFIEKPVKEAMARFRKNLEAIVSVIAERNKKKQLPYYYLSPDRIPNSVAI
Outline: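 Fresh human neutrophils, 1 × 10⁷/mL in PBS pH 7.4 with 1 mM CaCl2 and 1 mg/mL glucose, preincubated 15 min at 37 °C. LTB4, its all-trans isomers and 5-H(P)ETE by HPLC.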

[2] = molecular target: T2, Prostaglandin G/H synthase 1 (Ovis aries) (UniProt P05979); experiment: Inhibition of purified ovine COX-1 assessed as residual activity by measuring formation of 12-HHT from arachidonic acid preincubated at 10 uM for 5 mins before substrate addition measured after 5 mins by HPLC analysis relative to control
T2 sequence (whole entry): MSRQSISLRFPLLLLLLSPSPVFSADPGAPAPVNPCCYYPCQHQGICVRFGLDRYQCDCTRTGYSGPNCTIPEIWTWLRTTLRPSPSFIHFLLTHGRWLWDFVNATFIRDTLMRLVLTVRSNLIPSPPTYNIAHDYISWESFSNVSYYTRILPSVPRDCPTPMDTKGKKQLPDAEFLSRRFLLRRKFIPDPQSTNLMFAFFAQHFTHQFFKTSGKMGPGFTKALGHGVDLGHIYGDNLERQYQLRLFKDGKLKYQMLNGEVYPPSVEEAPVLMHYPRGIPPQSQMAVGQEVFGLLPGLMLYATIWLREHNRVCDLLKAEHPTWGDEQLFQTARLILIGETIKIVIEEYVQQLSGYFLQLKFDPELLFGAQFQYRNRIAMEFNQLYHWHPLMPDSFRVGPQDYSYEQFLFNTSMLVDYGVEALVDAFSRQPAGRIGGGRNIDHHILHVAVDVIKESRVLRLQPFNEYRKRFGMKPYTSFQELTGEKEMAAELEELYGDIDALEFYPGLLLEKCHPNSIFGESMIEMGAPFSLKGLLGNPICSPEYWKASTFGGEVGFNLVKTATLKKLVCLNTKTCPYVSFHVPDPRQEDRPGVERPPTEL
Outline: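 Purified ovine COX-1 (50 units) in 100 mM Tris pH 8 with 5 mM glutathione, 5 μM hemoglobin and 100 μM EDTA. Preincubated 5 min at 4 °C then 1 min at 37 °C. 5 μM arachidonic acid added; 12-HHT extracted after 5 min and measured by HPLC. Residual activity at 10 μM, three independent experiments.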

[3] = Aqueous stability of the compound in at 2 uM in 10 mM aqueous ammonium bicarbonate at pH 7.9 assessed as formation of trans-6-(4'-hydroxy-3'-methoxyphenyl)-2,4-dioxo-5-hexenal measured as residual amount of compound by reversed phase liquid chromatography-coupled mass spectrometry; format: physicochemical; conditions: buffer, pH 7.9, 2 µM
Outline: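 Compounds at 2 μM in 10 mM aqueous ammonium bicarbonate pH 7.9, incubated 30 min at 37 °C. Analysed by UPLC-MS on a C18 column, gradient acetonitrile/water with 0.07% formic acid, at 0.7 mL/min. Residual amount given as % of control; three to four independent experiments.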

PBMC = experiment: Cytotoxicity against human PBMCs assessed as cell viability after 24 hrs by MTT assay; format: cell-based
Outline: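 Human PBMC (2 × 10⁵/well), 24 h exposure. MTT then 4 h at 37 °C in darkness. Formazan solubilized with 10% SDS in 20 mM HCl; absorbance 550 nm. Viability relative to untreated cells; IC50 derived.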

[4] = molecular target: T1, Polyunsaturated fatty acid 5-lipoxygenase; experiment: Inhibition of human recombinant 5-LO expressed in Escherichia coli Bl21 (DE3) using arachidonic acid as substrate preincubated for 10 mins measured after 10 mins by RP-HPLC analysis
Outline: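 5-LO expressed from pT3-5LO in E. coli BL21(DE3), semi-purified on ATP-agarose, diluted in PBS with 1 mM EDTA and 1 mM ATP. Preincubated with compound 10 min at 4 °C, then 30 s at 37 °C. Started with 2 mM CaCl2 plus 20 μM arachidonic acid; 10 min at 37 °C; ice-cold methanol stop. Three to four experiments.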

[5] = molecular target: T3, Prostaglandin G/H synthase 1 (Homo sapiens, UniProt P23219); experiment: Inhibition of COX1-mediated […] in human platelets assessed as residual activity by measuring formation of 12-HHT from arachidonic acid preincubated at 10 uM for 5 mins measured after 5 mins by RP-HPLC analysis relative to control; values are per cent of control
T3 sequence (P23219 whole entry): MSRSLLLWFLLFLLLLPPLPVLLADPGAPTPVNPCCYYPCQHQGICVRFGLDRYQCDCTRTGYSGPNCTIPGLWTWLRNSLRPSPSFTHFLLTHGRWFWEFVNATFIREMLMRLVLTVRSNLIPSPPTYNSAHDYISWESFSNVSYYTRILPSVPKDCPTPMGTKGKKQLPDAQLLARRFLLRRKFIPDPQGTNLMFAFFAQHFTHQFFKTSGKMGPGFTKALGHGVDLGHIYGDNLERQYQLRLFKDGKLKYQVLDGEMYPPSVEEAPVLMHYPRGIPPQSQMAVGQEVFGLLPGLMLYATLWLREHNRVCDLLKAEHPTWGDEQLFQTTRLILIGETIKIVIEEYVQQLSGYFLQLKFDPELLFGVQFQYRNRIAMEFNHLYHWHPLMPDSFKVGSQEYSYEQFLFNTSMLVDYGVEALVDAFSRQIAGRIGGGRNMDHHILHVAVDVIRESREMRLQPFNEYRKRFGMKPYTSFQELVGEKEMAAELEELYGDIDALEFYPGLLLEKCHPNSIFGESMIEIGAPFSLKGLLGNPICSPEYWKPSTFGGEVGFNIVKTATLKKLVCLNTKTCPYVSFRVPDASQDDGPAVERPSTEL

[6] = tested on: Radical scavenging activity; experiment: Antioxidant activity assessed as DPPH free radical scavenging activity at 10 uM after 30 mins […] by spectrophotometric analysis; format: functional
[7] = molecular target: T4, Prostaglandin E synthase (Homo sapiens) (UniProt O14684); experiment: Inhibition of mPGES1-mediated PGE2 production in microsomes of IL-1beta stimulated human A549 cells assessed as residual activity preincubated at 10 uM for 15 mins by RP-HPLC analysis relative to control; format: cell-based
T4 sequence (whole entry): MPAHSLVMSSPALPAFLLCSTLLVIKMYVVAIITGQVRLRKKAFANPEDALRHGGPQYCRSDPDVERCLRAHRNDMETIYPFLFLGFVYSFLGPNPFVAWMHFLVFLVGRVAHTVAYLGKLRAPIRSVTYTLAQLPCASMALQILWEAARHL
Outline: (§1)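 mPGES-1 source: microsomes of A549 cells treated 48 h with IL-1β 2 ng/mL, at 25−50 μg protein/mL in 0.1 M potassium phosphate pH 7.4 with 2.5 mM glutathione. Compound preincubation 15 min at 4 °C; PGH2 (20 μM final) for 1 min; FeCl2/citric acid stop with 11β-PGE2 internal standard. PGE2 by RP-HPLC.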

LNCaP = experiment: Cytotoxicity against human LNCAP cells assessed as cell viability after 24 hrs by MTT assay; format: cell-based
Outline: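 LNCaP seeded at 10⁴ cells/well and exposed 24 h. MTT added, then 4 h at 37 °C, 5% CO2, dark. Medium removed and formazan dissolved in DMSO; absorbance at 570 nm.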

[8] = molecular target: T5, Polyunsaturated fatty acid lipoxygenase ALOX12 (Homo sapiens) (UniProt P18054); experiment: Inhibition of 12-LO in human neutrophils assessed as residual activity relative to control; conditions: values are per cent of control
T5 sequence (whole entry): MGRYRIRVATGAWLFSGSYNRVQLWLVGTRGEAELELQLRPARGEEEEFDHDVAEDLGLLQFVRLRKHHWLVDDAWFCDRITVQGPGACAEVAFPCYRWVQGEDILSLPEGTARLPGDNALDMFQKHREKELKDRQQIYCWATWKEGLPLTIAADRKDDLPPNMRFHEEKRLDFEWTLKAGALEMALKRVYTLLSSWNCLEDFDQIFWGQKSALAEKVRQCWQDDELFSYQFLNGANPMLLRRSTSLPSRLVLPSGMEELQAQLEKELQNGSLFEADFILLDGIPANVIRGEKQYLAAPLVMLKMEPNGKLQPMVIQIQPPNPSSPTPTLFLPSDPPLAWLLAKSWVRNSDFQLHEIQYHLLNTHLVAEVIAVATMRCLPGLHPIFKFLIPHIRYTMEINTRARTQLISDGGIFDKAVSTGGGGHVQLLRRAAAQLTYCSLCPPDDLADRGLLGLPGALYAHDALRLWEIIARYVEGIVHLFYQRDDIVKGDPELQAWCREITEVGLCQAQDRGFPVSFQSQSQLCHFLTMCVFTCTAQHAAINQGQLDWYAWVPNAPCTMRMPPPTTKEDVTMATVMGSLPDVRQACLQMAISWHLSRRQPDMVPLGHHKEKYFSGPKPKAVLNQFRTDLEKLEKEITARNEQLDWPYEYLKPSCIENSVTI

[9] = molecular target: T3, Prostaglandin G/H synthase 1; experiment: Inhibition of COX1-mediated PGE2 production in human platelets assessed as residual activity by measuring formation of 12-HHT from arachidonic acid preincubated at 10 uM for 5 mins measured after 5 mins by RP-HPLC analysis relative to control
Outline: (§2)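 Washed human platelets, 10⁸/mL in PBS pH 7.4 with 1 mM CaCl2: 5 min compound preincubation at room temperature, then 1 min at 37 °C. Arachidonic acid 5 μM added; 5 min at 37 °C. 12-HHT extracted and measured by RP-HPLC.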

Prostaglandin E synthase = molecular target: T6, Prostaglandin E synthase (Homo sapiens, UniProt O14684); experiment: Inhibition of mPGES1-mediated PGE2 production in microsomes of IL-1beta stimulated human A549 cells preincubated for 15 mins by RP-HPLC analysis; format: cell-based; outline: as §1
T6 sequence (O14684 whole entry): T4 sequence (whole entry)

[10] = molecular target: T4, Prostaglandin E synthase (Homo sapiens); experiment: Inhibition of mPGES1-mediated PGE2 formation in LPS-stimulated human monocytes preincubated for 15 mins before arachidonic acid substrate addition measured after 30 mins by UPLC-MS/MS analysis; format: cell-based
Outline: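 Fresh human monocytes (adherence-isolated, >85% CD14+; 5 × 10⁶/well) primed with LPS 1 μg/mL for 24 h. Washed, 15 min preincubation, then 2.5 μM A23187 plus 20 μM arachidonic acid for 30 min. Eicosanoids extracted and measured by UPLC-MS/MS, normalized to PGB1 as relative intensities. Two to three independent experiments.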

[11] = molecular target: T3, Prostaglandin G/H synthase 1; experiment: Inhibition of COX1-mediated PGE2 production in human platelets assessed as formation of 12-HHT using arachidonic acid as substrate preincubated for 5 mins measured after 5 mins by RP-HPLC analysis; outline: as §2
[12] = molecular target: T2, Prostaglandin G/H synthase 1 (Ovis aries); experiment: Inhibition of purified ovine COX-1 assessed as residual activity by measuring formation of 12-HHT from arachidonic acid preincubated at 10 uM for 5 mins before substrate addition measured after 5 mins by HPLC analysis relative to control; values are per cent of control
Mus musculus [13] = experiment: Antiinflammatory activity in zymosan-induced peritonitis CD1 mouse model assessed as suppression of MPO activity at 1 mg/kg, ip administered 30 mins before challenge measured 4 hrs post zymosan challenge relative to control; format: functional; conditions: route intraperitoneal
Outline: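 In male CD-1 mice (n = 5−11 per group), dose was given ip in 2% DMSO/saline 30 min before ip zymosan (2 mg/mL, 0.5 mL). Lavage 4 h later. Pelleted exudate cells disrupted; supernatant mixed with 0.167 mg/mL o-dianisidine and 0.0005% H2O2 in PBS, read kinetically by absorbance. U/mL from human neutrophil MPO calibration; % inhibition vs vehicle.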

Mus musculus [14] = experiment: Antiinflammatory activity in zymosan-induced peritonitis CD1 mouse model assessed as suppression of LTB4 level at 1 mg/kg, ip administered 30 mins before challenge measured 4 hrs post zymosan challenge relative to control v
Mus musculus [15] = experiment: Antiinflammatory activity in zymosan-induced peritonitis CD1 mouse model assessed as suppression of neutrophil infiltration at 1 mg/kg, ip administered 30 mins before challenge measured 4 hrs post zymosan challenge relative to control; format: functional; conditions: route intraperitoneal
Outline: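 Zymosan peritonitis in male CD-1 mice (n = 5−11): ip dose in 2% DMSO/saline 30 min before ip zymosan. Peritoneal lavage with 3 mL cold PBS at 4 h. Exudate cells counted by light microscopy in a Burker chamber after trypan blue staining; % inhibition vs vehicle.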

Structure (SMILES)	IC50 [1] [µM]	inhibition [2]	Stability [3]	IC50 [4] [µM]	residual activity [8] [%]	IC50 (PBMC) [µM]	Activity [6] [%]	IC50 (LNCaP) [µM]	also measured
Clc1ccccc1-c1nc2c3ccccc3c3ccccc3c2[nH]1	–	–	–	–	–	–	–	–	IC50 (Prostaglandin E synthase; read-out: IC50): 0.02 µM; inhibition [10]: Active
O=C1O[C@H]([C@@H](O)CO)C(O)=C1O	–	–	–	–	–	–	20.4	–	–
CC(C)c1ccc2c(c1)c(SC(C)(C)C)c(CC(C)(C)C(=O)O)n2Cc1ccc(Cl)cc1	–	–	–	–	–	–	–	–	inhibition in vivo at 1 mg/kg (Mus musculus [13]): 41%; inhibition in vivo at 1 mg/kg (Mus musculus [14]): 63%; inhibition in vivo at 1 mg/kg (Mus musculus [15]): 41%
COc1ccc2c(c1)c(CC(=O)O)c(C)n2C(=O)c1ccc(Cl)cc1	–	–	–	–	–	–	–	–	residual activity [12]: 25%

Further lines, with some results ahead:

IC50 [1] [µM]	inhibition [2]	Stability [3]	IC50 [4] [µM]	residual activity [8] [%]	Structure (SMILES)	IC50 (PBMC) [µM]	Activity [6] [%]	IC50 (LNCaP) [µM]	also measured
8.1	inactive	Unstable	0.6	67.7	COc1cc(/C=C/C(=O)/C=C/c2cc(F)c(O)c(OC)c2)cc(F)c1O	> 50	80.5	25.1	residual activity [5]: 65.2%; Activity [7]: 58.8%
80.2	inactive	Unstable	2.8	75.7	COc1cc(/C=C/C(=O)CC(=O)/C=C/c2cc(CCC(C)C)c(O)c(OC)c2)cc(CCC(C)C)c1O	–	64.3	–	inhibition [9]: inactive; Activity [7]: 71.7%
10	inactive	Unstable	0.4	69.7	COc1cc(/C=C/C(=O)CC(=O)/C=C/c2cc(F)c(O)c(OC)c2)cc(F)c1O	> 50	61.4	> 50	IC50 (Prostaglandin E synthase; read-out: IC50): 8.7 µM; IC50 [11]: 7.5 µM
2.9	–	87.4%	0.4	76.4	COc1cc(CCC(=O)CC(=O)CCc2cc(CCC(C)C)c(O)c(OC)c2)cc(CCC(C)C)c1O	> 50	71.9	> 50	IC50 (Prostaglandin E synthase; a549): Not Active; inhibition [9]: inactive; residual activity [12]: 82.7%

Source: ChEMBL document CHEMBL3286393 (J Med Chem, 2014)
